Experimental data: the array DNA melting data of Ke et al. (doi:10.1101/2024.01.08.574731)

What was measured:
[1] = folding enthalpy; higher = less favourable; fluorescence melt of hairpins on a sequencing array, two-state fit; settings: sodium 0.088 M
Procedure, shortened: (§1)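 Melting temperature and folding enthalpy were obtained by bootstrapped two-state fitting. Fits used Cy3 fluorescence of library hairpins with annealed Cy3 and quencher oligos on a sequenced MiSeq flow cell, imaged in 50 mM Na-HEPES pH 8.0, 25 mM NaCl in 2.5 °C steps up to 60 °C and normalised to pre-quench Cy3 and control constructs. Four replicates were combined by inverse-variance weighting, and fitted temperatures were raised by 9.35 °C to match UV melts.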

[2] = melting temperature; fluorescence melt of hairpins on a sequencing array, two-state fit, raised by 9.35 °C to match UV melts; settings: sodium 0.088 M
Procedure, shortened: as §1

Row | Sequence | folding enthalpy [1] [kcal/mol] | Tm [2] [°C]
1 | GATGCCGAAAGGCAGATC ((((((....)))..))) | -15.6 | 52.2
2 | GATGCCGAAAGGCCGATC ((((((....)))..))) | -10.3 | 25.2
3 | GATGCCGAAAGGCTGATC ((((((....)))..))) | -9.91 | 36.6
4 | GATGCCGAAAGGCTTATC ((((((....)))..))) | -6.76 | 31.5
5 | GATGCCGGAAACGGTGTC ((..(((....)))..)) | -24.3 | 47.8
6 | GATGCGGGAAACCGCACC (.(((((....))))).) | -11.3 | 42.9
7 | GATGCTGGAAACAGCATC (((((((....))))))) | -41.2 | 66.9
8 | GATGGACGAAAGTCTATC (((.(((....))).))) | -30.9 | 52.9
9 | GATGGAGAAATCCATC ((((((....)))))) | -30 | 51
10 | GATGGAGGAAACTCTATC (((.(((....))).))) | -24.4 | 37.8
11 | GATGGAGGAAACTCTGTC ((..(((....)))..)) | -21 | 29.1
12 | GATGGCACGAAAGTGATC (((..(((....)))))) | -12.9 | 27.2
13 | GATGGCCGAAAGGCAATC (((.(((....))).))) | -20.9 | 57.3
14 | GATGGCCGAAAGGCATC (((.(((....)))))) | -14.6 | 49.9
15 | GATGGCGAAAGCCTATC ((((((....))).))) | -12.7 | 44.3
16 | GATGGCGCGAAAGCGATC (((..(((....)))))) | -11 | 31.6
17 | GATGGCGGAAACGTCGTC ((.(.((....)).).)) | -29.6 | 45.4
18 | GATGGGGGAAACTCCATC (((((.(....).))))) | -32.9 | 49.2
19 | GATGGTGAAAACCATC ((((((....)))))) | -36.5 | 57.8
20 | GATGGTGGAAACACCACC (.(((((....))))).) | -13.6 | 44.6
21 | GATGGTGGAAACGCCATC (((((.(....).))))) | -44.2 | 53.4
22 | GATGTACGAAAGTAATC (((.(((....)))))) | -21.1 | 35.8
23 | GATGTAGGAAACTACACC (.(((((....))))).) | -17.8 | 31.8

Row | Sequence | folding enthalpy [1] [kcal/mol] | Tm [2] [°C]
24 | GATGTAGGAAACTATATC (((.(((....))).))) | -28.5 | 33.1
25 | GATGTCCCGAAAGGGATC (((..(((....)))))) | -9.1 | 33.6
26 | GATGTCCGAAAGGAATC (((.(((....)))))) | -13.5 | 31.5
27 | GATGTCGGAAACGACGTC ((.((((....)))).)) | -31.3 | 54.1
28 | GATGTCGGAAACGATATC (((.(((....))).))) | -48.3 | 46.6
29 | GATGTCGGAAACGATGTC ((..(((....)))..)) | -32.6 | 39.9
30 | GATGTGCGAAAGCAAATC (((.(((....))).))) | -23.3 | 46.6
31 | GATGTGCGAAAGCATATC (((.(((....))).))) | -32.6 | 54.2
32 | GATGTGGGAAACCATATC (((.(((....))).))) | -41.5 | 43.2
33 | GATTAAGGAAACTTAATC (((((((....))))))) | -31.3 | 45.5
34 | GATTACGAAAGTAATATC ((((((....)))..))) | -22.1 | 38.6
35 | GATTACGAAAGTACATC ((((((....))).))) | -17.7 | 31.1
36 | GATTAGGGAAACCTAATC (((((((....))))))) | -45.1 | 50.3
37 | GATTATGGAAACATGATC (((.(((....))).))) | -32.8 | 35.5
38 | GATTCACGAAAGTGATC (((.(((....)))))) | -13.4 | 42.3
39 | GATTCAGAAATGAATC ((((((....)))))) | -25.8 | 46.7
40 | GATTCAGGAAACTGAACC (.(((((....))))).) | -17.4 | 31.4
41 | GATTCCCGAAAGGGCATC (((.(((....))).))) | -20.8 | 41.5
42 | GATTCCGAAAGGAAATC ((((((....))).))) | -21.4 | 41.5
43 | GATTCCGAAAGGAAGATC ((((((....)))..))) | -22.3 | 45.4
44 | GATTCCGAAAGGAATC ((((((....)))))) | -35.7 | 64.9
45 | GATTCCGAAAGGACAATC ((((((....)))..))) | -13.8 | 25.6
